Measurements published in ChEMBL document CHEMBL3758165, “In vitro interactions between anidulafungin and nonsteroidal anti-inflammatory drugs on biofilms of Candida spp” (2016).

Columns and labels:
Format in all cases: functional
[1] = tested on: Meyerozyma guilliermondii; assay: Antibiofilm activity against Candida guilliermondii a83 assessed as fractional inhibitory concentration by two dimensional checkerboard dilution method in presence of diclofenac
How it was run: (§1)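 Biofilms were grown on PVC disks from 2 ml of a 1·10^6 cfu/ml cell suspension. Adhesion ran 1.5 h at 37 °C with shaking at 100 rpm. Disks were PBS-washed, then matured 48 h at 37 °C in RPMI 1640 (MOPS, pH 7). Biofilms were washed again and given 24 h at 37 °C of anidulafungin/NSAID checkerboard combinations (NSAID final 0.1 µM–100 mM). Read-out was XTT-menadione (2 h, 37 °C, 490 nm). SMIC was defined as 50% reduction versus drug-free control, from which FICI was calculated. Triplicates were run on different days.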

Candida albicans [2] = assay: Antibiofilm activity against Candida albicans ATCC 90028 assessed as fractional inhibitory concentration by two dimensional checkerboard dilution method in presence of aspirin
How it was run: (§2)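 Preformed 48 h disk biofilms (RPMI 1640, MOPS pH 7, 37 °C), PBS-washed, exposed 24 h at 37 °C on rocker to two-dimensional checkerboard of anidulafungin plus NSAID in RPMI; NSAID final 0.1 µM to 100 mM. XTT reduction at 490 nm; SMIC = combination giving 50% metabolic reduction versus drug-free control; FIC index calculated; triplicate on different days.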

Candida albicans [3] = assay: Antibiofilm activity against Candida albicans ATCC 24433 assessed as fractional inhibitory concentration by two dimensional checkerboard dilution method in presence of diclofenac; how it was run: as §2
[4] = tested on: Meyerozyma guilliermondii; assay: Antibiofilm activity against Candida guilliermondii a410 assessed as fractional inhibitory concentration by two dimensional checkerboard dilution method in presence of aspirin; how it was run: as §1
Candida albicans [5] = assay: Antibiofilm activity against Candida albicans ATCC 90028 by two dimensional checkerboard dilution method in presence of ibuprofen; how it was run: as §2
Nakaseomyces glabratus [6] = assay: Antibiofilm activity against Candida glabrata ATCC 15126 assessed as fractional inhibitory concentration by two dimensional checkerboard dilution method in presence of diclofenac; how it was run: as §2
[7] = tested on: Meyerozyma guilliermondii; assay: Antibiofilm activity against Candida guilliermondii a83 assessed as fractional inhibitory concentration by two dimensional checkerboard dilution method in presence of ibuprofen; how it was run: as §1
[8] = tested on: Meyerozyma guilliermondii; assay: Antibiofilm activity against Candida guilliermondii a83 after 48 hrs by XTT reduction assay relative to control; set-up: scale not given: the % may be the effect or the level left
Candida albicans [9] = assay: Antibiofilm activity against Candida albicans ATCC 10231 assessed as fractional inhibitory concentration by two dimensional checkerboard dilution method in presence of aspirin; how it was run: as §2
Nakaseomyces glabratus [10] = assay: Antibiofilm activity against Candida glabrata 18a10 by two dimensional checkerboard dilution method in presence of diclofenac; how it was run: as §2
Nakaseomyces glabratus [11] = assay: Antibiofilm activity against Candida glabrata 18a10 assessed as fractional inhibitory concentration by two dimensional checkerboard dilution method in presence of diclofenac; how it was run: as §2
[12] = tested on: Meyerozyma guilliermondii; assay: Antibiofilm activity against Candida guilliermondii ATCC 6260 after 48 hrs by XTT reduction assay relative to control; set-up: scale not given: the % may be the effect or the level left
How it was run: (§3)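 Biofilms grown on autoclaved PVC disks: 1·10^6 cfu ml-1 cells, adhesion 1.5 h at 37 °C shaking 100 rpm, PBS wash, then 48 h at 37 °C in RPMI 1640 (MOPS, pH 7). Metabolic activity read by XTT–menadione reduction, 2 h at 37 °C, supernatant formazan at 490 nm, relative to drug-free control; triplicate on different days.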

[13] = tested on: Meyerozyma guilliermondii; assay: Antibiofilm activity against Candida guilliermondii ATCC 6260 by two dimensional checkerboard dilution method in presence of ibuprofen; how it was run: as §2
Candida albicans [14] = assay: Antibiofilm activity against Candida albicans ATCC 24433 assessed as fractional inhibitory concentration by two dimensional checkerboard dilution method in presence of ibuprofen; how it was run: as §2
Candida albicans [15] = assay: Antibiofilm activity against Candida albicans 17a18 by two dimensional checkerboard dilution method in presence of ibuprofen; how it was run: as §2
Candida albicans [16] = assay: Antibiofilm activity against Candida albicans ATCC 24433 assessed as fractional inhibitory concentration by two dimensional checkerboard dilution method in presence of aspirin; how it was run: as §2
Candida albicans [17] = assay: Antibiofilm activity against Candida albicans ATCC 24433 after 48 hrs by XTT reduction assay relative to control; set-up: scale not given: the % may be the effect or the level left; how it was run: as §3
[18] = tested on: Meyerozyma guilliermondii; assay: Antibiofilm activity against Candida guilliermondii ATCC 6260 assessed as fractional inhibitory concentration by two dimensional checkerboard dilution method in presence of aspirin; how it was run: as §2
Candida albicans [19] = assay: Antibiofilm activity against Candida albicans ATCC 10231 by two dimensional checkerboard dilution method in presence of aspirin; how it was run: as §2
Nakaseomyces glabratus [20] = assay: Antibiofilm activity against Candida glabrata ATCC 15126 by two dimensional checkerboard dilution method in presence of aspirin; how it was run: as §2
[21] = tested on: Meyerozyma guilliermondii; assay: Antibiofilm activity against Candida guilliermondii a410 after 48 hrs by XTT reduction assay relative to control; set-up: scale not given: the % may be the effect or the level left; how it was run: as §3
[22] = tested on: Meyerozyma guilliermondii; assay: Antibiofilm activity against Candida guilliermondii a83 by two dimensional checkerboard dilution method in presence of diclofenac; how it was run: as §1
[23] = tested on: Meyerozyma guilliermondii; assay: Antibiofilm activity against Candida guilliermondii ATCC 6260 by two dimensional checkerboard dilution method in presence of aspirin; how it was run: as §2
Candida albicans [24] = assay: Antibiofilm activity against Candida albicans 17a18 assessed as fractional inhibitory concentration by two dimensional checkerboard dilution method in presence of aspirin; how it was run: as §2
Candida albicans [25] = assay: Antibiofilm activity against Candida albicans ATCC 10231 by two dimensional checkerboard dilution method in presence of diclofenac; how it was run: as §2
[26] = tested on: Meyerozyma guilliermondii; assay: Antibiofilm activity against Candida guilliermondii ATCC 6260 by two dimensional checkerboard dilution method in presence of diclofenac; how it was run: as §2
Nakaseomyces glabratus [27] = assay: Antibiofilm activity against Candida glabrata 18a10 by two dimensional checkerboard dilution method in presence of aspirin; how it was run: as §2
Candida albicans [28] = assay: Antibiofilm activity against Candida albicans ATCC 10231 assessed as fractional inhibitory concentration by two dimensional checkerboard dilution method in presence of ibuprofen; how it was run: as §2
Nakaseomyces glabratus [29] = assay: Antibiofilm activity against Candida glabrata ATCC 15126 by two dimensional checkerboard dilution method in presence of ibuprofen; how it was run: as §2
Nakaseomyces glabratus [30] = assay: Antibiofilm activity against Candida glabrata ATCC 15126 after 48 hrs by XTT reduction assay relative to control; set-up: scale not given: the % may be the effect or the level left; how it was run: as §3
[31] = tested on: Meyerozyma guilliermondii; assay: Antibiofilm activity against Candida guilliermondii a410 by two dimensional checkerboard dilution method in presence of diclofenac; how it was run: as §1
Candida albicans [32] = assay: Antibiofilm activity against Candida albicans ATCC 90028 by two dimensional checkerboard dilution method in presence of diclofenac; how it was run: as §2
[33] = tested on: Meyerozyma guilliermondii; assay: Antibiofilm activity against Candida guilliermondii ATCC 6260 at 1 mM after 24 hrs by XTT reduction assay relative to control; set-up: scale not given: the % may be the effect or the level left
How it was run: (§4)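 Biofilms grown on sterilized PVC disks: 1·10^6 cfu/ml Candida cells adhered for 1.5 h at 37 °C with shaking, washed with PBS, then matured 48 h at 37 °C in RPMI 1640 (MOPS, pH 7). Preformed biofilms were washed and exposed to drug, alone or in two-dimensional checkerboard combination, in RPMI 1640 for 24 h at 37 °C on a rocker.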

Candida albicans [34] = assay: Antibiofilm activity against Candida albicans ATCC 90028 at 0.1 uM to 100 mM after 48 hrs by XTT reduction assay relative to control; set-up: scale not given: the % may be the effect or the level left; how it was run: as §4
[35] = tested on: Meyerozyma guilliermondii; assay: Antibiofilm activity against Candida guilliermondii a410 at 0.2 mM after 24 hrs by XTT reduction assay relative to control; set-up: scale not given: the % may be the effect or the level left; how it was run: as §4
Candida albicans [36] = assay: Antibiofilm activity against Candida albicans ATCC 10231 at 1 mM after 24 hrs by XTT reduction assay relative to control; set-up: scale not given: the % may be the effect or the level left; how it was run: as §4

CCCCCOc1ccc(-c2ccc(-c3ccc(C(=O)N[C@@H]4C[C@@H](O)[C@@H](O)NC(=O)[C@@H]5[C@@H](O)[C@@H](C)CN5C(=O)[C@H]([C@@H](C)O)NC(=O)[C@H]([C@H](O)[C@@H](O)c5ccc(O)cc5)NC(=O)[C@@H]5C[C@@H](O)CN5C(=O)[C@H]([C@H](C)O)NC4=O)cc3)cc2)cc1
Ratio [1]: 0.1 | Ratio (Candida albicans [2]): 0.05 | Ratio (Candida albicans [3]): 0.05 | Ratio [4]: 0.05 | MIC (Candida albicans [5]): 0.4 µg/mL | Ratio (Nakaseomyces glabratus [6]): 0.1 | Ratio [7]: 0.05 | Activity [8]: 47.83% | Ratio (Candida albicans [9]): 0.05 | MIC (Nakaseomyces glabratus [10]): 0.2 µg/mL | Ratio (Nakaseomyces glabratus [11]): 0.1 | Activity [12]: 51.21% | MIC [13]: 0.4 µg/mL | Ratio (Candida albicans [14]): 0.2 | MIC (Candida albicans [15]): 0.4 µg/mL | Ratio (Candida albicans [16]): 0.05 | Activity (Candida albicans [17]): 25.06% | Ratio [18]: 0.05 | MIC (Candida albicans [19]): 0.1 µg/mL | MIC (Nakaseomyces glabratus [20]): 0.1 µg/mL | Activity [21]: 45.62% | MIC [22]: 0.2 µg/mL | MIC [23]: 0.1 µg/mL | Ratio (Candida albicans [24]): 0.05 | MIC (Candida albicans [25]): 0.1 µg/mL | MIC [26]: 0.1 µg/mL | MIC (Nakaseomyces glabratus [27]): 0.1 µg/mL | Ratio (Candida albicans [28]): 0.2 | MIC (Nakaseomyces glabratus [29]): 0.1 µg/mL | Activity (Nakaseomyces glabratus [30]): 27.41% | MIC [31]: 0.1 µg/mL | MIC (Candida albicans [32]): 0.1 µg/mL

CC(=O)Oc1ccccc1C(=O)O [ASPIRIN]
Activity [33]: 54.12%

O=C([O-])Cc1ccccc1Nc1c(Cl)cccc1Cl.[Na+] [DICLOFENAC SODIUM]
Activity (Candida albicans [34]): 51.15%

CC(C)Cc1ccc(C(C)C(=O)O)cc1 (stereo unspecified) [IBUPROFEN]
Activity [35]: 53.24% | Activity (Candida albicans [36]): 16.26%
